Screening results: PubChem, Broad Institute
CAL PDZ FP-1 – CAL PDZ (human) peptide binding inhibition. purified CAL PDZ, TMR-peptide fluorescence polarization, 1 h. inhibition, % at 24.9 µM. 0.92% of 300,000 active. AID 602252;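 active = mean inhibition of at least 30% with at least half of replicates also reaching 30%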;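 also: 0% = DMSO neutral control and 100% = excess unlabeled competitor peptide PRC23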
dFosB activator – activators of mouse delta FosB homodimer | P13346 | purified delta FosB, TAMRA-CDK5 oligo fluorescence polarization; percent of positive-control signal above neutral wells | activation, % at 25 µM | 0.99% of 340,000 active | AID 493131;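 active = mean activation above about 17%, with every replicate also reaching it, limit read from the data, passing the limit was not always enough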
Target sequence (P13346 whole entry, looked up): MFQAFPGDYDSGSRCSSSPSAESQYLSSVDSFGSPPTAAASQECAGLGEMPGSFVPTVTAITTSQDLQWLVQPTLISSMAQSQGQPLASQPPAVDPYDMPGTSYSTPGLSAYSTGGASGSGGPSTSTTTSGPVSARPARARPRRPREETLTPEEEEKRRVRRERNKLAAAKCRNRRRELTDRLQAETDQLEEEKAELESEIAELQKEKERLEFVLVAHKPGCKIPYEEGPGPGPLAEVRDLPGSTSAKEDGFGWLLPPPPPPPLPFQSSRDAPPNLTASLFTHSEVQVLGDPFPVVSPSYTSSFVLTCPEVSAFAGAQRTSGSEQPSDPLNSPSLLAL
SR-BI uptake up – SR-BI HDL lipid transfer activation | CHO ldlA[mSR-BI] cells, DiI-HDL uptake fluorescence, 3 h; 100 = double the neutral-control signal | activation, % at 12.5 µM | 0.096% of 320,000 active | AID 504775;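 active = mean replicate activation of at least 60% and every replicate at or above 60%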;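 also: 0% = median plate neutral-control signal and 100% = twice that signal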
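Assay system: CHO ldlA[mSR-BI] cells, LDL receptor-null, SR-BI overexpressing; medium: Ham's F12 with 0.5% BSA, HEPES 25 mM, pH 7.4; also added: DiI-HDL 10 µg/mL; timing: 3 h uptake period with compound, 37 °C; signal: DiI fluorescence, bottom read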
SR-BI HDL uptake – inhibitors of mouse SR-BI mediated HDL lipid uptake. Q61009. ldlA[mSR-BI] CHO cells, DiI-HDL uptake fluorescence, 3 h. inhibition, % at 12.5 µM. 0.96% of 320,000 active. AID 488896;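 active = mean replicate inhibition of at least 70% and a set share of replicates each scoring 70 or more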;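 also: 0% = median of neutral control wells and 100% = median of positive control wells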
CAL PDZ FP-2 – human CAL PDZ-peptide interaction inhibition. Q9HD26. purified CAL PDZ, TMR-peptide fluorescence polarization, 1 h. inhibition, % at 20 µM. 0.02% of 330,000 active. AID 504414;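 active = highest replicate inhibition of at least 40%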;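 also: plate controls were DMSO neutral control wells for no effect and unlabeled competitor peptide control wells for full effect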
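Control set: unlabelled peptide and DMSO controls / Material: purified CerCALP PDZ construct / Timing: 1 h incubation at room temperature before polarization reading / Doses: 20 µM, one dose / Detection: fluorescence polarization (mP)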
An asterisk follows results filed as active; x = no result shown. This is a sample that favours compounds with a hit; in the whole collection about 2.8% have one here.

SMILES	CAL PDZ FP-1	dFosB activator	SR-BI uptake up	SR-BI HDL uptake	CAL PDZ FP-2
COc1ccc(N(CC(=O)NC2CCCC2)C(=O)Cn2nnc(-c3ccc(C)cc3)n2)cc1OC	x	-18	-29	29	-2
CC1=CC(=C(C#N)c2nc3ccccc3s2)C=C(C)N1Cc1ccco1	-3	0	-109	109*	-1
O=C(Nc1ccc(N2CCOCC2)nc1)c1ccccc1Cl	0	-6	-7	7	-1
COc1ccc(NC(=O)c2cc(C)nc3ccccc23)cc1S(=O)(=O)N1CCOCC1	-6	-3	-32	32	0
N#Cc1ccc(NC(=S)NCCN2CCOCC2)cc1	91*	3	11	-11	-1
CC1CCCC(C)N1C(=O)COc1ccc(C(=O)Nc2ccccc2N2CCOCC2)cc1 (centres undefined)	4	-6	-82	82*	-1
CC(CN1CCN(C)CC1)OC(=O)c1cccc(Cl)c1 (centres undefined)	157*	-1	11	-11	x
Cc1nc(SCC(=O)N2CCN(C(=O)c3cccs3)CC2)c2c(C)c(C)sc2n1	0	-16	3	-3	-1
O=C(NCCN1CCN(C(=O)c2ccccc2Cl)CC1)C(=O)NCc1ccccc1	48*	-2	0	0	-1
O=C(NCCCN1CCOCC1)c1cccc(S(=O)(=O)Nc2cc(Cl)ccc2Cl)c1	38*	2	3	-3	-1
Cc1cccc(-n2ccc(=O)c(C(=O)Nc3ccc(S(=O)(=O)Nc4onc(C)c4C)cc3)n2)c1	2	1	11	-11	-3
CCC(CC)C(=O)Nc1nc(-c2ccc3c(c2)CCN3C(=O)C2CC2)c(C)s1	-2	8	-59	59	0
CC(=O)Nc1ccc(NC(=O)c2cc(=O)c3cc(C)c(C)cc3o2)cc1	-2	4	-72	72*	-1
COc1ccc(OC)c(S(=O)(=O)Nc2c(C)n(C)n(-c3ccccc3)c2=O)c1	74*	4	6	-6	17
O=C(NCC(c1ccc(F)cc1)N1CCOCC1)c1ccccc1F (centres undefined)	-1	-5	17	-17	0
O=C(Nc1ccccc1)C1=C(O)CC(c2ccco2)CC1=Nc1ccccc1 (centres undefined)	0	-6	-49	49	0
O=C(CSc1ncnc2nc[nH]c12)Nc1nnc(SCc2ccc(Cl)c(Cl)c2)s1	-4	5	35	-35	-4
COc1ccccc1N(C(=O)c1snc(C(N)=O)c1N)C(C(=O)NC1CCCC1)c1ccc(N(C)C)cc1 (centres undefined)	1	-1	x	x	-2
Cc1cc(NC(=O)COC(=O)c2cc([N+](=O)[O-])ccc2N2CCOCC2)ccc1Br	-1	5	-71	71*	-4
COc1nc(Nc2ccc([N+](=O)[O-])cc2)nc(NC2CCCCC2)n1	0	29*	-53	53	-3
Cc1cc(=O)c2c(o1)C(=O)c1occc1C2=O	2	-15	10	-10	4
CCN1CCc2c(sc(NC(=O)Nc3ccc(Cl)c(Cl)c3)c2C(N)=O)C1	-2	56*	-5	5	0
CCc1c(C#N)c(SCCC(=O)Nc2ccc(C)cc2)nc2c1C(=O)CC(C)(C)C2	-5	-5	-73	73*	-1
Brc1ccc(/C=N/Nc2nc3ccccc3o2)cc1	-2	-6	-9	9	x
CN(C)c1ccc(/C=N/NC(=O)c2ccc(CN3CCOCC3)cc2)cc1Br	12	-14	-84	84*	-5
SMILES	CAL PDZ FP-1	dFosB activator	SR-BI uptake up	SR-BI HDL uptake	CAL PDZ FP-2
O=C(NNC(=O)c1ccccc1O)c1ccc(NS(=O)(=O)c2ccc(F)cc2)cc1	8	0	-87	87*	-3
O=C1CC(=Nc2ccccc2)NN1c1ccccc1	-2	-6	-108	108*	0
Cc1ccc2c(Cl)c(C(=O)NCC(c3ccco3)N3CCCC3)sc2c1 (centres undefined)	75*	-17	-5	5	-2
CCCC(=O)Nc1ccc(C(=O)Nc2cccc(OC)c2)cc1	2	-18	-74	74*	0
Nc1c2c(nc3ccc(Br)cc13)N(c1ccccc1)CC2	-6	-31	-67	67	-1
Cc1cccc(-c2cc3nc(-c4ccccc4)cc(N4CCC5(CC4)OCCO5)n3n2)c1	-5	-6	-83	83*	-1
O=C(O)CCN1C(=O)c2ccc(NC(=O)C(c3ccccc3)c3ccccc3)cc2C1=O	-5	1	14	-14	-1
Cc1ccccc1NC(=O)Cn1nc(C)c2ccccc2c1=O	35*	5	-3	3	0
O=C(N/N=C/c1ccc(O)c(O)c1O)/C(=C/c1ccc([N+](=O)[O-])cc1)NC(=O)c1ccccc1	-4	-13	-98	98*	-13
COc1ccc(Br)c(C(=O)Nc2ccc(F)cc2)c1	40*	3	-7	7	-1
COc1ccc(C(=O)Nc2ccc(N3CCCCC3)cc2)cc1Br	0	6	-62	62	-1
COCN(C#N)c1nc(N(C)C)nc(N(C)C)n1	97*	0	1	-1	0
CCc1nnc(NC(=O)CCC(=O)NC2CC2)s1	0	-1	2	-2	-1
CCOC(=O)c1c(C)n(C)c2cc(Br)c(OC)cc12	-4	-4	-46	46	-1
Cc1cccc(-c2cc3nc(-c4ccccc4)cc(=O)n3[nH]2)c1	-3	-13	24	-24	-2
CCCn1nnc(NC(=S)NC(=O)/C=C/c2ccc(Cl)cc2)n1	x	-7	364*	-364	-1
CC(C)Cn1c(=O)c(C(=O)Nc2ccccc2S(N)(=O)=O)c(O)c2ccccc21	-1	1	6	-6	0
O=C(CNC(=O)C12CC3CC(CC(C3)C1)C2)OCc1ccc(F)cc1Cl	-4	-16	2	-2	0
O=C(C=C1CCN(c2ncc(C(F)(F)F)cc2Cl)CC1)NNC(=O)Nc1ccc(Cl)cc1	74*	6	x	x	5
N#CC(CCc1ccc([N+](=O)[O-])cc1)(CCc1ccc([N+](=O)[O-])cc1)C(N)=O	43*	-2	7	-7	-2
COc1cc(C2C3=C(Nc4nc(N)[nH]c(=O)c42)c2ccccc2C3=O)ccc1O (centres undefined)	-5	43*	12	-12	0
O=C(c1ccc2c3c(cccc13)CC2)C1CCCN(C(=O)c2ccc[n+]([O-])c2)C1 (centres undefined)	-3	-6	x	x	-1
CCn1nc(C)c(NC(=O)/C=C/c2ccc(OC)c(COc3ccc(Cl)cc3Br)c2)c1C	-1	207*	-13	13	-2
c1ccc(-n2cnc3ccccc32)nc1	1	4	9	-9	0
Cc1ccc(N/N=C(\C#N)C(N)=S)c(C)c1	-2	1	-77	77*	0
Cc1cc(C)c(NC(=O)COC(=O)c2cc([N+](=O)[O-])ccc2N2CCOCC2)c(C)c1	-3	-8	-47	47	-2
